Among the data in ChEMBL document CHEMBL2311311, “Synthesis and in vitro activity of 1,2,4-triazole-ciprofloxacin hybrids against drug-susceptible and drug-resistant bacteria” (Eur J Med Chem, 2013) are MIC, Ratio and MBC values, retold here.

Assay type in all cases: functional
The test system of experiment [1] is Pseudomonas aeruginosa. As to the kind of experiment: Antimicrobial activity against Pseudomonas aeruginosa ATCC 9027 by broth microdilution method. The method in brief:
(§1)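 Inocula were saline (0.85% NaCl) suspensions at 0.5 McFarland (150 × 10⁶ CFU/mL). Compounds were first screened by agar dilution on Mueller-Hinton agar, and active ones then went to broth microdilution. MIC is the lowest concentration inhibiting growth. The negative control was medium containing DMSO at the final concentration, without compound.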
For orientation: In broth dilution the organism is exposed to a series of concentrations in liquid medium.

The subject of experiment [2] is Staphylococcus epidermidis. As to the kind of experiment: Antimicrobial activity against Staphylococcus epidermidis ATCC 12228 by broth microdilution method. The method in brief:
as §1

Experiment [3] deals with Micrococcus luteus. As to the kind of experiment: Antimicrobial activity against Micrococcus luteus ATCC 10240 by broth microdilution method. The procedure, abridged: as §1
The test system of experiment [4] is Staphylococcus aureus. As to the kind of experiment: Ratio of MBC to MIC for methicillin-resistant Staphylococcus aureus 14001 by broth microdilution method. The method in brief:
(§2)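 Inoculum in sterile saline (0.85% NaCl), adjusted to 0.5 McFarland (150 × 10⁶ CFU/mL). Compounds first screened by agar dilution on Mueller-Hinton agar, then titrated by broth microdilution. Medium with DMSO at the final concentration and no compound served as negative control. MIC is the lowest concentration inhibiting growth. MBC is the lowest concentration giving >99.9% reduction in CFU of the initial inoculum.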

Experiment [5] relates to Staphylococcus aureus. Briefly: Antimicrobial activity against Staphylococcus aureus ATCC 25923 by broth microdilution method. The method in brief: as §1
Experiment [6] deals with Escherichia coli. Briefly: Antimicrobial activity against Escherichia coli ATCC 25922 by broth microdilution method. The method in brief:
as §1

Experiment [7] relates to Bacillus subtilis. As to the kind of experiment: Antimicrobial activity against Bacillus subtilis ATCC 6633 by broth microdilution method. The procedure, abridged: as §1
Experiment [8] deals with Bacillus cereus. Briefly: Antimicrobial activity against Bacillus cereus ATCC 10876 by broth microdilution method. The procedure, abridged:
as §1

Experiment [9] deals with Proteus mirabilis. Briefly: Antimicrobial activity against Proteus mirabilis ATCC 12453 by broth microdilution method. The procedure, abridged:
as §1

Experiment [10] has as its system Staphylococcus aureus. Briefly: Antimicrobial activity against methicillin-resistant Staphylococcus aureus 14001 by broth microdilution method. The method in brief:
as §2

Converted amounts (≈) assume the structure as drawn.

The term MIC denotes the lowest concentration found to suppress growth. As a reminder, the MBC is the smallest concentration meeting the test's criterion for killing. In the case of `O=C(O)c1cn(C2CC2)c2cc(N3CCN(Cn4nc(-c5cccc(Cl)c5)n(-c5ccc(Br)cc5)c4=S)CC3)c(F)cc2c1=O`, the minimum inhibitory concentration (MIC) in [1] stood at 1.38 µM (≈ 0.98 µg/mL); in experiment [2], 5.51 µM (≈ 3.91 µg/mL); in [3] it was 10.1 µM (≈ 7.17 µg/mL); in experiment [5], 5.51 µM (≈ 3.91 µg/mL); in experiment [6], 0.084 µM (≈ 0.0596 µg/mL); in experiment [7] it was 0.34 µM (≈ 0.241 µg/mL). Moreover, the results for the MIC in experiment [8], in [9] and in [10] were 1.38 µM (≈ 0.98 µg/mL), 0.17 µM (≈ 0.121 µg/mL) and 2.76 µM (≈ 1.96 µg/mL), respectively. In addition, in experiment [4], the Ratio was 2. In experiment [10], this compound returned an MBC of 5.51 µM (≈ 3.91 µg/mL).
For the compound `O=C(O)c1cn(C2CC2)c2cc(N3CCN(Cn4nc(-c5cccc(Cl)c5)n(-c5cccc(I)c5)c4=S)CC3)c(F)cc2c1=O`, the MIC in [1] was found to be 0.16 µM (≈ 0.121 µg/mL); in experiment [2] it was 1.29 µM (≈ 0.977 µg/mL); in [3], 2.58 µM (≈ 1.95 µg/mL); in [5], 1.29 µM (≈ 0.977 µg/mL); in [6], 0.02 µM (≈ 0.0151 µg/mL); in [7], 0.04 µM (≈ 0.0303 µg/mL). In addition, the MIC was found to be 0.16 µM (≈ 0.121 µg/mL) in experiment [8], 0.04 µM (≈ 0.0303 µg/mL) in experiment [9] and 0.64 µM (≈ 0.484 µg/mL) in experiment [10]. Further, the Ratio in experiment [4] is listed as 8. The MBC in experiment [10] is 5.16 µM (≈ 3.91 µg/mL).
Take `O=C(O)c1cn(C2CC2)c2cc(N3CCN(Cn4nc(-c5cccc(Cl)c5)n(-c5ccc(I)cc5)c4=S)CC3)c(F)cc2c1=O`: the MIC in experiment [1] was 1.29 µM (≈ 0.977 µg/mL); in experiment [2] it was 5.16 µM (≈ 3.91 µg/mL); in [3], 10.3 µM (≈ 7.8 µg/mL); in experiment [5] it was 5.16 µM (≈ 3.91 µg/mL); in experiment [6], 0.08 µM (≈ 0.0606 µg/mL); in experiment [7] it was 0.32 µM (≈ 0.242 µg/mL). Moreover, the results for the MIC in [8], in experiment [9] and in experiment [10] were 1.29 µM (≈ 0.977 µg/mL), 0.16 µM (≈ 0.121 µg/mL) and 2.58 µM (≈ 1.95 µg/mL), respectively. Further, the Ratio in experiment [4] was 2. This compound also showed an MBC in experiment [10] of 5.16 µM (≈ 3.91 µg/mL).
`O=C(O)c1cn(C2CC2)c2cc(N3CCN(Cn4nc(-c5cccc(Cl)c5)n(-c5ccc(F)cc5F)c4=S)CC3)c(F)cc2c1=O`: the MIC was determined as 0.36 µM (≈ 0.24 µg/mL) in [1]; 0.73 µM (≈ 0.487 µg/mL) in [2]; 2.92 µM (≈ 1.95 µg/mL) in [3]; 0.73 µM (≈ 0.487 µg/mL) in experiment [5]; 0.022 µM (≈ 0.0147 µg/mL) in experiment [6]; 0.09 µM (≈ 0.06 µg/mL) in experiment [7]. Besides, the MIC in experiment [8] turned out to be 0.18 µM (≈ 0.12 µg/mL); in [9], 0.022 µM (≈ 0.0147 µg/mL); in experiment [10] it was 0.73 µM (≈ 0.487 µg/mL). Also, the Ratio in experiment [4] is given as 1. The same compound displayed an MBC in [10] of 0.73 µM (≈ 0.487 µg/mL).
For `O=C(O)c1cn(C2CC2)c2cc(N3CCN(Cn4nc(-c5cccc(Cl)c5)n(-c5ccc(Cl)cc5Cl)c4=S)CC3)c(F)cc2c1=O`, the minimal inhibitory concentration (MIC) stood at 0.17 µM (≈ 0.119 µg/mL) in [1]; 0.7 µM (≈ 0.49 µg/mL) in [2]; 2.78 µM (≈ 1.95 µg/mL) in [3]; 1.4 µM (≈ 0.98 µg/mL) in experiment [5]; 0.043 µM (≈ 0.0301 µg/mL) in [6]; 0.043 µM (≈ 0.0301 µg/mL) in experiment [7]. For the same compound, the results for the MIC in experiment [8], in [9] and in [10] were 0.17 µM (≈ 0.119 µg/mL), 0.043 µM (≈ 0.0301 µg/mL) and 0.7 µM (≈ 0.49 µg/mL), respectively. In addition, in experiment [4], the Ratio was 64. Moreover, the MBC in experiment [10] was determined as 44.6 µM (≈ 31.2 µg/mL).
In the case of `O=C(O)c1cn(C2CC2)c2cc(N3CCN(Cn4nc(-c5cccc(Cl)c5)n(-c5cc(Cl)cc(Cl)c5)c4=S)CC3)c(F)cc2c1=O`, the minimum inhibitory concentration (MIC) in [1] was 11.2 µM (≈ 7.81 µg/mL); in experiment [2], 22.3 µM (≈ 15.6 µg/mL); in experiment [3], 44.6 µM (≈ 31.2 µg/mL); in [5] it was 22.3 µM (≈ 15.6 µg/mL); in experiment [6], 0.7 µM (≈ 0.49 µg/mL); in experiment [7], 1.4 µM (≈ 0.98 µg/mL). The MIC in experiment [8] stood at 5.58 µM (≈ 3.91 µg/mL); in [9], 0.7 µM (≈ 0.49 µg/mL); in experiment [10], 22.3 µM (≈ 15.6 µg/mL). Also, in experiment [4], the Ratio was 2. The compound further gave an MBC in experiment [10] of 44.6 µM (≈ 31.2 µg/mL).
Regarding `Cn1c(-c2cccc(Cl)c2)nn(CN2CCN(c3cc4c(cc3F)c(=O)c(C(=O)O)cn4C3CC3)CC2)c1=S`, the MIC in experiment [1] was determined as 0.1 µM (≈ 0.0569 µg/mL); in experiment [2] it was 0.86 µM (≈ 0.489 µg/mL); in experiment [3] it was 1.72 µM (≈ 0.979 µg/mL); in experiment [5] it was 0.86 µM (≈ 0.489 µg/mL); in experiment [6], 0.053 µM (≈ 0.0302 µg/mL); in experiment [7], 0.053 µM (≈ 0.0302 µg/mL). Further, the values for the MIC in experiment [8], in experiment [9] and in experiment [10] were 0.21 µM (≈ 0.12 µg/mL), 0.053 µM (≈ 0.0302 µg/mL) and 0.42 µM (≈ 0.239 µg/mL), respectively. Also, in [4], the Ratio was 2. The same compound had a minimal bactericidal concentration (MBC) in [10] of 0.86 µM (≈ 0.489 µg/mL).
On to `O=C(O)c1cn(C2CC2)c2cc(N3CCNCC3)c(F)cc2c1=O` [CIPROFLOXACIN], for which the MIC in experiment [1] was 0.72 µM (≈ 0.239 µg/mL); in experiment [2] it was 1.48 µM (≈ 0.49 µg/mL); in [3] it was 5.88 µM (≈ 1.95 µg/mL); in [5], 2.96 µM (≈ 0.981 µg/mL); in [6] it was 0.024 µM (≈ 0.00795 µg/mL); in [7] it was 0.09 µM (≈ 0.0298 µg/mL). The values for the MIC in experiment [8], in [9] and in [10] were 0.36 µM (≈ 0.119 µg/mL), 0.045 µM (≈ 0.0149 µg/mL) and 1.48 µM (≈ 0.49 µg/mL), respectively. Further, in experiment [4], the Ratio is given as 4. Also, the MBC in experiment [10] amounted to 5.92 µM (≈ 1.96 µg/mL).
As to `CN[C@H](CC(C)C)C(=O)N[C@H]1C(=O)N[C@@H](CC(N)=O)C(=O)N[C@H]2C(=O)N[C@H]3C(=O)N[C@H](C(=O)N[C@H](C(=O)O)c4cc(O)cc(O)c4-c4cc3ccc4O)[C@H](O)c3ccc(c(Cl)c3)Oc3cc2cc(c3O[C@@H]2O[C@H](CO)[C@@H](O)[C@H](O)[C@H]2O[C@H]2C[C@](C)(N)[C@H](O)[C@H](C)O2)Oc2ccc(cc2Cl)[C@H]1O` [VANCOMYCIN], in [10], the MBC is 2.7 µM (≈ 3.91 µg/mL) and it took 0.68 µM (≈ 0.986 µg/mL) to inhibit growth (MIC).
